In paper PMC7056512 (Cancer research, 2020):
Like-named read-outs stand apart in the source and are kept apart here.

Experiments:
[1] = system: HNSCC cell lines (013C, 036C, 049C, 067C); test: nonadherent sphere formation; type: cell-based, human; conditions: 1,000nM
Procedure, shortened: (§1)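 3x10^3 cells/well in ultra-low-attachment wells with serum-free DMEM/F12 plus 10ng/ml EGF and 10ng/ml bFGF; medium supplemented on days 4, 7 and 10. Spheres (>50µm) imaged, counted and sized (diameter) at day 10. Replicates: 013C n=4 (16 wells); 036C, 049C and 067C n=3 (12 wells).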

[2] = system: HNSCC cells and patient-matched CAFs; test: protein synthesis, methionine analog incorporation; type: cell-based, human; conditions: for suppression of translation: 100nM, all cells; for inhibition of protein synthesis: at concentrations between 10 and 100nM, 1.5h treatment
[3] = system: HNSCC cancer cells (Detroit562, FaDu); test: clonogenic radio-modulation; type: cell-based, human; conditions: multiple SVC112 doses
Myc in 013C cells = test: Western blot densitometry of Myc; type: cell-based, human; conditions: 24h
067C cells [4] = test: SRB antiproliferative assay; type: cell-based, human; conditions: read-out: IC50, antiproliferative
[5] = target: eEF2 release from the ribosome (Homo sapiens, UniProt P13639); test: co-immunoprecipitation of eEF2 with ribosomal protein RPL13a; type: cell-based; conditions: 100nM; 013C and 036C cells
CUHN036 PDX = test: PDX efficacy study; type: in vivo, Athymic Nude-Foxn1^nu mice; conditions: for T/C (treatment vs control): twice weekly, day 28
Procedure, shortened: (§2)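 Tumor pieces from 4th-8th-generation PDX implanted on both flanks of 6-10-week-old female mice. Anesthetized mice shielded except flank tumors and irradiated at 3 Gy (115 cGy/min) twice weekly for four weeks. Test compound given IP at 60mg/kg right after irradiation and 6h later. Tumors measured twice weekly. ALDH+CD44high CSC fraction measured by flow cytometry on day 28, then related to tumor treatment/control ratio by linear regression.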

Det562 HNSCC cells [6] = conditions: read-out: IC50, proliferation
CUHN004 CSCs = test: sphere formation by CSCs sorted from PDX tumors; type: cell-based, human; conditions: 1,000nM
Procedure, shortened: (§3)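 CSCs sorted from PDX tumours plated at 1x10^4 per well in ultra-low-attachment wells. Medium was serum-free DMEM/F12 with 10ng/ml EGF and 10ng/ml bFGF, supplemented on days 4, 7 and 10. After 14 days, all spheres >50µm imaged, counted and diameter measured.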

Det562 HNSCC cells [7] = test: clonogenic survival assay; type: cell-based, human; conditions: read-out: IC50, clonogenicity, drug 24h, then 9 days growth
013C cells [8] = test: nonadherent sphere formation; type: cell-based, human; conditions: 1,000nM, 10 days
Procedure, shortened: as §1

Myc in 036C cells = test: Western blot densitometry of Myc; type: cell-based, human; conditions: 24h
067C cells [9] = test: protein synthesis, methionine analog incorporation; type: cell-based, human; conditions: 1nM
049C cells [10] = test: SRB antiproliferative assay; type: cell-based, human; conditions: read-out: IC50, antiproliferative
CUHN013 CSCs = test: sphere formation by CSCs sorted from PDX tumors; type: cell-based, human; conditions: 1,000nM
CUHN004 PDX = test: PDX efficacy study; type: in vivo, Athymic Nude-Foxn1^nu mice
049C cells [11] = test: nonadherent sphere formation; type: cell-based, human; conditions: 1,000nM, 10 days
Procedure, shortened: as §1

CUHN047 PDX = test: PDX efficacy study; type: in vivo, Athymic Nude-Foxn1^nu mice; conditions: for T/C (treatment vs control): twice weekly, day 28
Procedure, shortened: as §2

Myc in 049C cells = test: Western blot densitometry of Myc; type: cell-based, human; conditions: 24h
036C cells [12] = test: nonadherent sphere formation; type: cell-based, human; conditions: 1,000nM, 10 days
Procedure, shortened: as §1

013C, 049C, 067C cells = test: ribosome profiling; type: cell-based, human; conditions: 1,000nM, 6h
Procedure, shortened: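 Cells grown 48h in 10cm dishes to ~75% confluence, then treated 6h with DMSO or test compound at 1,000nM. Libraries built with the TruSeq Ribo Profile mammalian protocol. Total mRNA fragments and ribosome-protected fragments sequenced on Illumina HiSeq. RPF counts normalised to RNA-seq, with a >2-fold enrichment cutoff.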

19 HNSCC cell lines = test: cell growth, CellTiter-Glo, 5 days; type: cell-based, human; conditions: read-out: average IC50, growth, average of 19 HNSCC lines
013C cells [13] = test: protein synthesis, methionine analog incorporation; type: cell-based, human; conditions: 10nM
013C cells [14] = test: SRB antiproliferative assay; type: cell-based, human; conditions: read-out: IC50, antiproliferative
067C cells [15] = test: nonadherent sphere formation; type: cell-based, human; conditions: 1,000nM, 10 days
Procedure, shortened: as §1

CUHN013 PDX = test: PDX efficacy study; type: in vivo, Athymic Nude-Foxn1^nu mice
Procedure, shortened: as §2

[16] = system: four non-transformed normal lines; test: clonogenic radio-modulation; type: cell-based
036C cells [17] = test: SRB antiproliferative assay; type: cell-based, human; conditions: read-out: IC50, antiproliferative
Myc in 067C cells = test: Western blot densitometry of Myc; type: cell-based, human; conditions: 24h
CUHN036 CSCs = test: sphere formation by CSCs sorted from PDX tumors; type: cell-based, human; conditions: 1,000nM
Procedure, shortened: as §3

036C cells [18] = test: protein synthesis, methionine analog incorporation; type: cell-based, human; conditions: 1nM
[19] = target: cap-independent translation of capless luciferase mRNA; test: in vitro translation of uncapped poly; type: biochemical, rabbit; conditions: read-out: IC50, in vitro cap-independent translation; 30 min at 30°C
[20] = SVC112 alone, 60mg/kg IP at 0h and 6h
[21] = radiation (3Gy) plus SVC112 60mg/kg
[22] = radiation plus SVC112, by day 28

In the case of `COC(=O)C[C@](O)(CCCC(C)(C)O)C(=O)O[C@@H]1C(OC)=C[C@]23CCCN2CCc2cc4c(cc2[C@H]13)OCO4` [HHT, Homoharringtonine, reference compound], the sphere formation [1] is reported as “blocked nearly all sphere formation”, the suppression of translation [2] is reported as greater than 85% and the “inhibition of protein synthesis” value [2] is reported as “Greater than 75%”.

For “Meta Br-N-29-H derivative of RA-VII [SVC112]”, the “dose-modifying factor (DMF) of radiation” value [3] was greater than 1, the “Myc level, % of baseline” value (Myc in 013C cells) was greater than 60% and the IC50 (067C cells [4]) was 9.3 nM. The “release of eEF2 from the ribosome (immunoprecipitation of eEF2 with Rpl13a)” value [5] was “blocked the release of eEF2 from the ribosome”, the suppression of translation [2] was greater than 85% and the “inhibition of protein synthesis” value [2] was “Greater than 75%”. The “T/C (treatment vs control)” value (CUHN036 PDX; [20]) was 0.45±0.12, the “T/C (treatment vs control)” value (CUHN036 PDX; [21]) was 0.08±0.08 and the “tumors that continued to regress and did not regrow after ending treatment” value (CUHN036 PDX; radiation plus SVC112, after end of treatment) was “six of eight”. For the same compound, the “tumors with complete regression” value (CUHN036 PDX; [22]) was “four of twelve”, the “decrease of CSC fraction (ALDH+CD44hi) in tumors” value (shortened to “decrease of CSC fraction”) (CUHN036 PDX; radiation plus SVC112, day 28) was 10.4 fold and the IC50 (Det562 HNSCC cells [6]) was roughly 280 nM. The “sphere formation by CSCs” value (CUHN004 CSCs) was “blocked sphere formation”, the IC50 (Det562 HNSCC cells [7]) was roughly 15 nM and the sphere formation blocked (013C cells [8]) was 74%. The Myc reduction (Myc in 036C cells) was greater than 80%, the “decrease of protein synthesis” value (067C cells [9]) was greater than 50% and the IC50 (049C cells [10]) was 24.1 nM. For the same compound, the “sphere formation by CSCs” value (CUHN013 CSCs) was “formed fewer, albeit normal-sized spheres”, the “T/C (treatment vs control)” value (CUHN004 PDX; radiation (3Gy) plus SVC112 60mg/kg, twice weekly, day 28) was 0.19±0.05 and the “decrease of CSC fraction” value (CUHN004 PDX; radiation plus SVC112, day 28) was 7.9 fold. For the same compound, the sphere formation blocked (049C cells [11]) was 48%, the “T/C (treatment vs control)” value (CUHN047 PDX; [20]) was 0.37±0.07 and the “T/C (treatment vs control)” value (CUHN047 PDX; [21]) was −0.02±0.03. For the same compound, the “tumors with complete regression” value (CUHN047 PDX; [22]) was “six out of ten”, the “decrease of CSC fraction” value (CUHN047 PDX; radiation plus SVC112, day 28) was 7.6 fold and the Myc reduction (Myc in 049C cells) was greater than 80%. The sphere formation blocked (036C cells [12]) was 100%, the “increase in captured ribosome protected fragments of DUSP1” value (013C, 049C, 067C cells) was 238 fold and the “increase in captured ribosome protected fragments of MAFF” value (013C, 049C, 067C cells) was 346 fold. For the same compound, the “increase in captured ribosome protected fragments of NUAK2” value (013C, 049C, 067C cells) was 666 fold, the “increase in captured ribosome protected fragments of SERTAD1” value (013C, 049C, 067C cells) was 1699 fold and the IC50 (19 HNSCC cell lines) was 155 nM. The “inhibition of protein synthesis” value (013C cells [13]) was ~ 50%, the IC50 (013C cells [14]) was 50.5 nM and the sphere formation blocked (067C cells [15]) was 79%. For the same compound, the tumor response (CUHN013 PDX; SVC112 alone or with radiation, twice weekly) was “did not respond to any treatment”, the “decrease of CSC fraction” value (CUHN013 PDX; radiation plus SVC112, day 28) was 2.4 fold and the “dose-modifying factor (DMF) of radiation” value [16] was “near or below 1”. For the same compound, the IC50 (036C cells [17]) was 3.8 nM, the Myc reduction (Myc in 067C cells) was greater than 80% and the “sphere formation by CSCs” value (CUHN036 CSCs) was “blocked sphere formation”. The “decrease of protein synthesis” value (036C cells [18]) was greater than 50% and the IC50 [19] was 81 ± 16 nM.
